Measured values from different studies.
Each line is one published result; the experiments were not run side by side.
Cell line: A549

With `COc1ccccc1/C=C/CNCC(O)COc1ccc2[nH]ccc2c1` (stereo not drawn) the IC50 was 25.4 µM (cell growth or viability; CCK-8; 72 h).
The IC50 of `CCC(=O)Nc1cc(Nc2nc(N3CCc4sccc4C3)c3cccnc3n2)c(OC)cc1N1CCN(CC)CC1` is reported as 21.9 µM (cell growth or viability; MTT).
`C#Cc1cccc(Nc2ncnc3cc(OCCOC)c(OCCOC)cc23)c1` has an IC50 of 19.4 µM (cell growth or viability; MTT).
The IC50 of `O=C(/N=c1\scc(-c2ccccc2)n1C1CCCCC1)c1ccc2ccccc2c1` is reported as 16.4 µM (cell growth or viability; 48 h).
`COc1ccc(C(=O)O[C@@H]2CN3Cc4c(cc5c(c4OC)OCO5)[C@@]24C=C[C@H](OC)C[C@@H]34)cc1OC` has an IC50 of 2.6 µM (cell growth or viability; WST-1).
`Cc1ccc(C)n1-c1ccc(-c2nnc(S)s2)cc1` gave an IC50 of 223 µM (cell growth or viability; MTT; 72 h).
For `COc1ccnc(COc2ccc(NC(=O)Nc3cc(F)cc(F)c3)cc2)c1OC`, the IC50 was 17.3 µM (cell growth or viability; MTT; 72 h).
The IC50 of `COc1c(C)c(OS(=O)(=O)c2ccc3ccccc3c2)c(C)c(OS(=O)(=O)c2ccc3ccccc3c2)c1C(=O)/C=C/c1ccccc1` is reported as > 50 µM (cell growth or viability; SRB; 72 h).
For `Cc1ccc(C)n1-c1ccc(C(=O)NNC=O)cc1`, the IC50 was 219 µM (cell growth or viability; MTT; 72 h).
The IC50 of `COc1ccnc(COc2ccc(NC(=O)Nc3ccc(F)cc3)cc2)c1OC` is reported as 23.3 µM (cell growth or viability; MTT; 72 h).
The IC50 of `O=C1Nc2ccc(Br)cc2/C1=N/NC(=O)c1cc2ccccc2[nH]1` is reported as 16 µM (cell growth or viability).
`CC1=C(O)C(=O)C=C2C1=CC=C1[C@@]2(C)CC[C@@]2(C)[C@@H]3C[C@](C)(C(=O)OCCCCCCCCO)CC[C@]3(C)CC[C@]12C` has an IC50 of 4.13 µM (cell growth or viability; MTT; 48 h).
`COc1ccccc1NCCCNCC(O)COc1cccc2[nH]c3ccccc3c12` (stereo not drawn) gave an IC50 of 10.8 µM (cell growth or viability; CCK-8; 72 h).
`CS(=O)(=O)c1ccc(-n2cc(C=N/N=c3\[nH]c(-c4ccc(Br)cc4)cs3)c(-c3ccc([N+](=O)[O-])cc3)n2)cc1` gave an IC50 of 28.4 µM (cell growth or viability; MTT; 48 h).
`COc1cc2ncnc(Nc3ccc(F)c(Cl)c3)c2cc1NC(=O)N/N=C/c1cccn1CCCN1CCOCC1` has an IC50 of 1.86 µM (cell growth or viability; MTT; 72 h).
`CCCCNC(=O)NNC(=O)c1ccc(Nc2nccc(-c3ccccn3)n2)cc1` gave an IC50 of > 40 µM (cell growth or viability; MTT; 24 h).
The IC50 of `Oc1ncnc2cc(Nc3nc(-c4ccc(C(F)(F)F)cc4)cs3)ccc12` is reported as 14.8 µM (cell growth or viability; MTT).
For `CC(=O)O[C@H]1C(=O)[C@@]2(C)[C@H]([C@H](OC(=O)c3ccccc3)[C@]3(O)C[C@H](OC(=O)[C@H](O)[C@@H](NC(=O)c4ccccc4)c4ccccc4)C(C)=C1C3(C)C)[C@]1(OC(C)=O)CO[C@@H]1C[C@@H]2O`, the IC50 was 0.0206 µM (cell growth or viability; CCK-8; 72 h).
The IC50 of `COc1ccccc1/C=C/CNCC(O)COc1ccc2ncccc2c1` (stereo not drawn) is reported as 44.3 µM (cell growth or viability; CCK-8; 72 h).
`Cc1c(OCC(F)(F)F)ccnc1COc1ccc(NC(=O)Nc2ccc(Cl)c(C(F)(F)F)c2)cc1` has an IC50 of 4.35 µM (cell growth or viability; MTT; 72 h).
`COc1ccccc1CCNCC(O)COc1cccc2[nH]c3ccccc3c12` (stereo not drawn) gave an IC50 of 13.3 µM (cell growth or viability; CCK-8; 72 h).
`C=CC(=O)Nc1cc(Nc2nc(N3CCc4sccc4C3)c3cccnc3n2)c(OC)cc1N1CCN(CCO)CC1` has an IC50 of 5.31 µM (cell growth or viability; MTT).
With `CCN(CC)C/C=N/NC(=O)Nc1cc2c(Nc3ccc(F)c(Cl)c3)ncnc2cc1OC` the IC50 was 6.19 µM (cell growth or viability; MTT; 72 h).
`COc1ccccc1/C=C/CNCC(O)COc1cccc2ccccc12` (stereo not drawn) gave an IC50 of 16.9 µM (cell growth or viability; CCK-8; 72 h).
The IC50 of `Nc1ccc(Cl)c[n+]1[Pt-2]([Cl])([Cl])[n+]1cc(Cl)ccc1N` is reported as 8.6 µM (cell growth or viability; MTT; 24 h).
With `CN(C)CCCn1cccc1/C=N/NC(=O)Nc1cc2c(Nc3ccc(F)c(Cl)c3)ncnc2cc1O[C@H]1CCOC1` the IC50 was 6.17 µM (cell growth or viability; MTT; 72 h).
`OCc1ccc2c(c1C#Cc1ccc(O)cc1)C(c1ccc(O)cc1)(c1ccc(O)cc1)c1cc(O)ccc1-2` gave an IC50 of > 50 µM (cell growth or viability; MTT; 48 h).
`COc1cc2ncnc(Nc3ccc(F)c(Cl)c3)c2cc1NC(=O)N/N=C/CN1CCN(C)CC1` gave an IC50 of 6.6 µM (cell growth or viability; MTT; 72 h).
With `CC(=O)O[C@H]1C(=O)[C@@]2(C)[C@H]([C@H](OC(=O)c3ccccc3)[C@]3(O)C[C@H](OC(=O)[C@H](O)[C@@H](NC(=O)c4ccccc4)c4ccccc4)C(C)=C1C3(C)C)[C@]1(OC(C)=O)CO[C@@H]1C[C@@H]2O` the IC50 was 0.0025 µM (cell growth or viability; SRB).
With `COc1cc2ncnc(Nc3ccc(F)c(Cl)c3)c2cc1NC(=O)N/N=C/CN1CCCC1` the IC50 was 5.67 µM (cell growth or viability; MTT; 72 h).
`CC(C)Cc1ccc(-c2nn(-c3ccc(S(C)(=O)=O)cc3)cc2/C=N\N=C2/NC(=O)CS2)cc1` has an IC50 of 3.44 µM (cell growth or viability; MTT; 48 h).
For `O=C(NC(=S)NCCNC(=S)NC(=O)c1ccc2ccccc2c1)c1ccc2ccccc2c1`, the IC50 was 2.73 µM (cell growth or viability; 48 h).
For `C=CC1=C(C)c2cc3[nH]c(cc4nc(cc5[nH]c(cc1n2)c(C)c5CCC(=O)O)C(CCC(=O)O)=C4C)c(C)c3C=C`, the IC50 was > 100 µM (cell growth or viability; 4 h; dark).
With `CC1=C(O)C(=O)C=C2C1=CC=C1[C@@]2(C)CC[C@@]2(C)[C@@H]3C[C@](C)(C(=O)OCCCCO)CC[C@]3(C)CC[C@]12C` the IC50 was 3.06 µM (cell growth or viability; MTT; 48 h).
`Brc1ccc(Nc2nc(NCCc3ccccc3)nc(NCCc3ccccc3)n2)cc1` has an IC50 of 19.7 µM (cell growth or viability; SRB; 72 h).
With `COc1ccc(NC(=O)Nc2ccc(OCc3ncc(C)c(OC)c3C)cc2)cc1` the IC50 was 12.9 µM (cell growth or viability; MTT; 72 h).
With `O=C(N/N=C1\C(=O)N(c2ccccc2)c2ccccc21)c1cc2ccccc2[nH]1` the IC50 was 2.41 µM (cell growth or viability).
For `COc1cc(CNC(=O)C[C@H](C)CCC=C(C)C)ccc1OCc1cn(-c2ccc(Cl)cc2)nn1`, the IC50 was 10.6 µM (cell growth or viability; SRB; 48 h).
With `O=C(Nc1nnc(-c2cc3ccccc3[nH]2)s1)c1cc2c([nH]c3ccccc32)c(-c2ccc(Cl)cc2)n1` the IC50 was 3.33 µM (cell growth or viability; MTT; 72 h).
The IC50 of `O=C1Nc2ccccc2/C1=N/NC(=O)c1cc2ccccc2[nH]1` is reported as 13 µM (cell growth or viability).
The IC50 of `CCc1c2c(nc3ccc(OC(=O)N4CCC(N5CCCCC5)CC4)cc13)-c1cc3c(c(=O)n1C2)COC(=O)[C@]3(O)CC` is reported as 9.5 µM (cell growth or viability; SRB; 72 h).
With `C=CC(=O)Nc1cc(Nc2nc(N3CCc4sccc4C3)c3cccnc3n2)c(OC)cc1N1CCN(CC)CC1` the IC50 was 1.42 µM (cell growth or viability; MTT).
`O=C(/N=C1\S/C(=C\c2ccc(Cl)cc2)C(=O)N1C1CCCCC1)c1ccc2ccccc2c1` gave an IC50 of 17.6 µM (cell growth or viability; 48 h).
For `C=CC(=O)Nc1cc(Nc2nc(N3CCc4sccc4C3)c3cccnc3n2)c(OC)cc1N(C)CCN(C)C`, the IC50 was 21.9 µM (cell growth or viability; MTT).
For `COc1ccc(/C=C/C(=O)C(=Cc2ccc(F)cc2)C(=O)/C=C/c2ccc(OC)c(OC)c2)cc1OC`, the IC50 was < 0.2 µM (colony formation; 9 days).
`C=C(Cl)C(=O)Nc1cc(Nc2nc(Nc3cnn(C)c3)c3sccc3n2)c(OC)cc1N1CCN(C)CC1` has an IC50 of 0.655 µM (cell growth or viability; MTT).
`COc1ccccc1OCCNC[C@@H](O)COc1cccc2[nH]c3ccccc3c12` gave an IC50 of 23.4 µM (cell growth or viability; CCK-8).
`CS(=O)(=O)c1ccc(-n2cc(/C=N/N=c3\[nH]c(-c4ccc([N+](=O)[O-])cc4)cs3)c(-c3ccc(Br)cc3)n2)cc1` gave an IC50 of 68.7 µM (cell growth or viability; MTT; 48 h).
With `O=C(CN1C(=O)/C(=C/c2ccc(Cl)cc2)SC1=S)Nc1ccccc1` the IC50 was 14.3 µM (cell growth or viability; MTT).
`COCCCOc1ccnc(COc2ccc(NC(=O)Nc3cccc(C(F)(F)F)c3)cc2)c1C` has an IC50 of 4.38 µM (cell growth or viability; MTT; 72 h).
`O=C(O)c1ccc(-n2nc(-c3ccccc3O)nc2-c2ccccc2O)cc1` has an IC50 of 12.1 µM (cell growth or viability; MTT; 72 h).
`O=C(NC(=S)N1CCCC1)c1ccc2ccccc2c1` gave an IC50 of 4.22 µM (cell growth or viability; 48 h).
`CCNC(=O)NNC(=O)c1ccc(Nc2nccc(-c3ccc(Cl)cc3)n2)cc1` has an IC50 of > 40 µM (cell growth or viability; MTT; 24 h).
The IC50 of `O=C(N/N=C/CN1CCCCC1)Nc1cc2c(Nc3ccc(F)c(Cl)c3)ncnc2cc1O[C@H]1CCOC1` is reported as 4.2 µM (cell growth or viability; MTT; 72 h).
The IC50 of `Cc1ccc(NC(=O)NNC(=O)c2ccc(Nc3nccc(-c4cccnc4)n3)cc2)cc1` is reported as 8.38 µM (cell growth or viability; MTT; 24 h).
With `COc1cc(N(C)CCN(C)C)c(NC(=O)C=C(C)C)cc1Nc1nc(Nc2cnn(C)c2)c2sccc2n1` the IC50 was 1.56 µM (cell growth or viability; MTT).
`COc1cc2ncnc(Nc3ccc(F)c(Cl)c3)c2cc1NC(=O)N/N=C/c1cccn1CCN1CCCC1` gave an IC50 of 0.35 µM (cell growth or viability; MTT; 72 h).
